According to ChEMBL document CHEMBL3393034, “Discovery of piperidine ethers as selective orexin receptor antagonists (SORAs) inspired by filorexant” (Bioorg Med Chem Lett, 2015):
≈ marks a conversion by molar mass, not a printed value. Calls of active or inactive are those of the source. The rule behind the calls is not given here.

Legend:
Orexin receptor type 2 [1] = target: T1, Orexin receptor type 2 (Homo sapiens, UniProt O43614); assay: Antagonist activity at human OX2R by radioligand displacement assay
T1 sequence (O43614 whole entry): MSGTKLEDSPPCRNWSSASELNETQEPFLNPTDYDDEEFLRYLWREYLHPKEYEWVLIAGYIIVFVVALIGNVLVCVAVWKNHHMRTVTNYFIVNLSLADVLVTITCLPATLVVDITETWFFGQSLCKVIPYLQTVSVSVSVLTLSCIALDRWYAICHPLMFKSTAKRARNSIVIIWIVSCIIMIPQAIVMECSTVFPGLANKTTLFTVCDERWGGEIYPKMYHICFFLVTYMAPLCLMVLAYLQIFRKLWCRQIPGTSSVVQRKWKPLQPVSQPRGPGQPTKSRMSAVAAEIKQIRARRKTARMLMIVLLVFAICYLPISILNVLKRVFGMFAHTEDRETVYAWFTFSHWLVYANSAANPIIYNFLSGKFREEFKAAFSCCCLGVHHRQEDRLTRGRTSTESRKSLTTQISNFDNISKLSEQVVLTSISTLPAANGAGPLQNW
Method in brief: (§1)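 Radioligand-displacement binding assay at the human orexin receptor; affinity expressed as Ki; data for racemates unless otherwise noted.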

Homo sapiens = species on record: Homo sapiens; assay: Selectivity ratio of Ki for human OX1R to Ki for human OX2R
Method in brief: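 Selectivity index for OX2R over OX1R, calculated from radioligand-displacement binding Ki values at the two human receptors.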

[2] = target: T2, Orexin/Hypocretin receptor type 1 (Homo sapiens, UniProt O43613); assay: Antagonist activity at human OX1R by radioligand displacement assay; method in brief: as §1
T2 sequence (O43613 whole entry): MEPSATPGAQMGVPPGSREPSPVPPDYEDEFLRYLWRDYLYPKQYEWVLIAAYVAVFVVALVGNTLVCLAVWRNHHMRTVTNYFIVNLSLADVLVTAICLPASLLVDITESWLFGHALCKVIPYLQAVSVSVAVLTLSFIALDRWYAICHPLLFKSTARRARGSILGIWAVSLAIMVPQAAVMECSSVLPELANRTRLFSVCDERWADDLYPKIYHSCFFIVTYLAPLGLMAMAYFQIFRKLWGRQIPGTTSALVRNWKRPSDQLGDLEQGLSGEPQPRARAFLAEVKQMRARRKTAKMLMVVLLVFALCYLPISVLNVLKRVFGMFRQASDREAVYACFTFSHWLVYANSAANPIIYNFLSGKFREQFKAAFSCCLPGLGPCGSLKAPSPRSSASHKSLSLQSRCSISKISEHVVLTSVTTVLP

[3] = AUC in beagle dog at 3 mg/kg, po; type: ADME, organism-based, Canis lupus familiaris; set-up: dose 3 mg/kg, route oral; details: plasma
Method in brief: (§2)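 Beagle dogs were dosed intravenously at 0.125 mg/kg and orally at 3 mg/kg. Readouts were clearance (mL/min/kg), terminal half-life, and oral AUC (µM•h), Cmax (µM), Tmax (h) and bioavailability (%).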

[4] = Drug uptake in rat CSF at 30 mg/kg, po after 30 mins; type: ADME, organism-based; set-up: dose 30 mg/kg, route oral; details: cerebrospinal fluid, read-out: Drug uptake
Method in brief: (§3)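 Rats received a single 30 mg/kg oral dose. Receptor occupancy, plasma level and CSF level were determined at t = 30 min.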

Rattus norvegicus [5] = assay: Ex vivo receptor occupancy of OX2R in rat at 30 mg/kg, po after 30 mins; type: functional; method in brief: as §3
[6] = Plasma protein binding in rat; type: ADME, cell-free; details: read-out: PPB (converted)
[7] = Clearance in beagle dog at 0.125 mg/kg, iv; type: ADME, organism-based, Canis lupus familiaris; set-up: dose 0.125 mg/kg, route intravenous; details: in vivo; method in brief: as §2
[8] = Plasma concentration in rat at 30 mg/kg, po after 30 mins; type: ADME, organism-based; set-up: dose 30 mg/kg, route oral; method in brief: as §3
[9] = AUC in Sprague-Dawley rat at 30 mg/kg, po; details: plasma
[10] = Fraction unbound in rat plasma; type: ADME, cell-free
[11] = AUC in Sprague-Dawley rat at 10 mg/kg, po; type: ADME, organism-based; set-up: dose 10 mg/kg, route oral; details: plasma
Method in brief: (§4)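 Sprague–Dawley rats were dosed intravenously at 2 mg/kg and orally at 10 mg/kg. Readouts were clearance (mL/min/kg), terminal half-life, plasma AUC (µM•h) and oral bioavailability (%).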

Rattus norvegicus [12] = assay: Effect on sleep-wake cycle in rat assessed as change in active wake at 30 mg/kg, po after 30 mins relative to vehicle-treated control; type: functional, organism-based; set-up: dose 30 mg/kg
Method in brief: (§5)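 EEG-telemetry in rats, 30 mg/kg oral versus vehicle (20% vitamin E TPGS). Dosing was at 09:00 in the active phase (ZT 17:00, 7 h before lights on), recorded from 30 min pre-dose to 2 h post-dose. Active wake, light, delta and REM sleep were scored as means in 10-min bins. Balanced crossover over 3 consecutive days, N=6.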

[13] = target: T2, Orexin/Hypocretin receptor type 1; assay: Antagonist activity at human OX1R by FLIPR assay
Method in brief: (§6)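 Functional FLIPR readout in CHO cells engineered to overexpress the human orexin receptor; antagonism expressed as IC50.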

[14] = Oral bioavailability in Sprague-Dawley rat at 10 mg/kg; type: ADME, organism-based; details: in vivo; method in brief: as §4
[15] = Half life in Sprague-Dawley rat at 2 mg/kg, iv; type: ADME, organism-based; set-up: dose 2 mg/kg, route intravenous; details: in vivo; method in brief: as §4
[16] = Oral bioavailability in beagle dog at 3 mg/kg; type: ADME, organism-based, Canis lupus familiaris; details: in vivo; method in brief: as §2
P-gp = assay: Binding affinity to human P-gp assessed as apparent passive permeability; type: ADME; details: not told
[17] = Aqueous solubility of the compound at pH 2; type: physicochemical; details: aqueous medium
[18] = Tmax in Sprague-Dawley rat at 30 mg/kg, po; details: in vivo
[19] = Oral bioavailability in Sprague-Dawley rat at 30 mg/kg; details: in vivo
[20] = Clearance in Sprague-Dawley rat at 2 mg/kg, iv; type: ADME, organism-based; set-up: dose 2 mg/kg, route intravenous; details: in vivo; method in brief: as §4
[21] = Aqueous solubility of the compound at pH 7; type: physicochemical; details: aqueous medium
Rattus norvegicus [22] = assay: Effect on sleep-wake cycle in rat assessed as increase in REM sleep at 30 mg/kg, po after 30 mins relative to vehicle-treated control; type: functional, organism-based; set-up: dose 30 mg/kg; method in brief: as §5
[23] = Half life in beagle dog at 0.125 mg/kg, iv; type: ADME, organism-based, Canis lupus familiaris; set-up: dose 0.125 mg/kg, route intravenous; details: in vivo; method in brief: as §2
[24] = Plasma protein binding in human; type: ADME, cell-free; details: read-out: PPB (converted)
Orexin receptor type 2 [25] = target: T1, Orexin receptor type 2; assay: Antagonist activity at human OX2R by FLIPR assay; method in brief: as §6
[26] = Fraction unbound in human plasma; type: ADME, cell-free
Rattus norvegicus [27] = assay: Effect on sleep-wake cycle in rat assessed as increase in delta sleep at 30 mg/kg, po after 30 mins relative to vehicle-treated control; type: functional, organism-based; set-up: dose 30 mg/kg; method in brief: as §5
[28] = Cmax in Sprague-Dawley rat at 30 mg/kg, po; details: in vivo
[29] = Lipophilicity, log D of the compound by HPLC analysis; type: physicochemical
[30] = Cmax in beagle dog at 3 mg/kg, po; type: ADME, organism-based, Canis lupus familiaris; set-up: dose 3 mg/kg, route oral; details: in vivo; method in brief: as §2
[31] = Tmax in beagle dog at 3 mg/kg, po; type: ADME, organism-based, Canis lupus familiaris; set-up: dose 3 mg/kg, route oral; details: in vivo; method in brief: as §2

Compound: CC1CCC(Oc2cccc3cccnc23)CN1C(=O)c1ccccc1-n1nccn1 (racemic)
- Ki (Orexin receptor type 2 [1]): 9.8 nM
- Ratio Ki (Homo sapiens): 78
- Ki [2]: 760 nM

Compound: CC1CCC(Oc2cccc3ccncc23)CN1C(=O)c1ccccc1-n1nccn1 (racemic)
- Ki (Orexin receptor type 2 [1]): 9.3 nM
- Ratio Ki (Homo sapiens): 97
- Ki [2]: 900 nM

Compound: Cc1ccc(-n2nccn2)c(C(=O)N2CCCC(Oc3cccc4ccccc34)C2)c1 (stereo unspecified)
- Ki (Orexin receptor type 2 [1]): 18 nM
- Ratio Ki (Homo sapiens): 0.5
- Ki [2]: 9 nM

Compound: CC1CCC(Oc2ccnc3ccccc23)CN1C(=O)c1ccccc1-n1nccn1 (racemic)
- Ki (Orexin receptor type 2 [1]): 6.8 nM
- Ratio Ki (Homo sapiens): 397
- Ki [2]: 2700 nM

Compound: C[C@@H]1CC[C@@H](Oc2ccnc3c(F)cccc23)CN1C(=O)c1ccccc1N(C)C
- Ki (Orexin receptor type 2 [1]): 370 nM

Compound: Cc1cc(OC2CCC(C)N(C(=O)c3ccccc3-n3nccn3)C2)c2ccccc2n1 (racemic)
- Ki (Orexin receptor type 2 [1]): 28.9 nM
- Ratio Ki (Homo sapiens): 125
- Ki [2]: 3600 nM

Compound: O=C(c1ccccc1-n1nccn1)N1CCC(F)(F)[C@@H](Oc2ccc3ccccc3n2)C1
- Ki (Orexin receptor type 2 [1]): 521 nM
- Ki [2]: 1.3 nM

Compound: C[C@@H]1CC[C@@H](Oc2ccnc3c(F)cccc23)CN1C(=O)c1ccccc1-c1cccnc1
- Ki (Orexin receptor type 2 [1]): 63 nM
- Ratio Ki (Homo sapiens): 302
- Ki [2]: 19000 nM

Compound: C[C@@H]1CC[C@@H](Oc2ccnc3c(F)cccc23)CN1C(=O)c1ccccc1-n1nccn1
- AUC [3]: 16 µM·h
- concentration at 0.5 h [4]: 0.339 µM
- Occ (Rattus norvegicus [5]): 72%
- fraction unbound [6]: 0.04
- clearance [7]: 6.2 mL/min/kg
- concentration at 0.5 h [8]: 9.5 µM
- AUC [9]: 30.1 µM·h
- fraction unbound [10]: 0.03
- Ki (Orexin receptor type 2 [1]): 0.6 nM
- AUC [11]: 3.9 µM·h
- Activity (Rattus norvegicus [12]): Active
- IC50 [13]: 3910 nM
- bioavailability [14]: 19%
- half-life [15]: 24 min
- bioavailability [16]: 60%
- Papp (P-gp): 34 ×10⁻⁶ cm/s
- solubility [17]: 182 µM (≈ 78.5 µg/mL)
- Tmax [18]: 30 min
- bioavailability [19]: 50%
- clearance [20]: 22.5 mL/min/kg
- solubility [21]: 161 µM (≈ 69.5 µg/mL)
- Ki [2]: 965 nM
- Activity (Rattus norvegicus [22]): Active
- half-life [23]: 42 min
- fraction unbound [24]: 0.029
- IC50 (Orexin receptor type 2 [25]): 18 nM
- fraction unbound [26]: 0.03
- Activity (Rattus norvegicus [27]): Active
- Cmax [28]: 15.7 µM
- logD [29]: 2.35
- Cmax [30]: 5.65 µM
- Tmax [31]: 22.8 min

Compound: CC1CCC(Oc2ccnc3c(F)cccc23)CN1C(=O)c1ccccc1-n1nccn1 (racemic)
- Ki (Orexin receptor type 2 [1]): 1.3 nM
- Ki [2]: 910 nM

Compound: CC1CCC(Oc2cccc3ncccc23)CN1C(=O)c1ccccc1-n1nccn1 (racemic)
- Ki (Orexin receptor type 2 [1]): 5.1 nM
- Ratio Ki (Homo sapiens): 202
- Ki [2]: 1030 nM

Compound: COc1cnc(O[C@@H]2CC[C@@H](C)N(C(=O)c3ccccc3-n3nccn3)C2)c2ccccc12
- Ki (Orexin receptor type 2 [1]): 0.24 nM
- Ki [2]: 0.41 nM

Compound: CC1CCC(Oc2ccnc3c(Cl)cccc23)CN1C(=O)c1ccccc1-n1nccn1 (racemic)
- Ki (Orexin receptor type 2 [1]): 0.9 nM
- Ratio Ki (Homo sapiens): 567
- Ki [2]: 510 nM

Compound: C[C@@H]1CC[C@@H](Oc2ccnc3c(F)cccc23)CN1C(=O)c1ccccc1-c1ncccn1
- Ki (Orexin receptor type 2 [1]): 0.8 nM
- Ratio Ki (Homo sapiens): 1500
- Ki [2]: 1200 nM

Compound: CC1CCC(Oc2cc(C(F)(F)F)nc3ccccc23)CN1C(=O)c1ccccc1-n1nccn1 (racemic)
- Ki (Orexin receptor type 2 [1]): 149 nM

Compound: CC1CCC(Oc2c(Br)cnc3ccccc23)CN1C(=O)c1ccccc1-n1nccn1 (racemic)
- Ki (Orexin receptor type 2 [1]): 180 nM

Compound: Cc1ccc(-c2ncccn2)c(C(=O)N2C[C@H](COc3ccc(F)cn3)CC[C@H]2C)c1 [FILOREXANT]
- Ratio Ki (Homo sapiens): 9
- IC50 [13]: 16 nM
- Ki [2]: 2.9 nM
- IC50 (Orexin receptor type 2 [25]): 17 nM

Compound: CC1CCC(Oc2cccc3cnccc23)CN1C(=O)c1ccccc1-n1nccn1 (racemic)
- Ki (Orexin receptor type 2 [1]): 7.5 nM
- Ratio Ki (Homo sapiens): 55
- Ki [2]: 415 nM

Compound: CC1CCC(Oc2ccnc3ccc(Br)cc23)CN1C(=O)c1ccccc1-n1nccn1 (racemic)
- Ki (Orexin receptor type 2 [1]): 5.2 nM
- Ratio Ki (Homo sapiens): 90
- Ki [2]: 470 nM

Compound: Cc1ccc(-n2nccn2)c(C(=O)N2C[C@H](Oc3cccc4ccccc34)CC[C@H]2C)c1 (relative stereo)
- Ki (Orexin receptor type 2 [1]): 1 nM
- Ratio Ki (Homo sapiens): 13
- Ki [2]: 13 nM

Compound: Cc1ccc(-n2nccn2)c(C(=O)N2CCCC(COc3ccc(F)c(C)c3)C2)c1 (stereo unspecified)
- Ki (Orexin receptor type 2 [1]): 8.9 nM
- Ratio Ki (Homo sapiens): 0.6
- Ki [2]: 5.5 nM

Compound: Cc1ccc(-n2nccn2)c(C(=O)N2CCCC(Oc3ccc(F)c(C)c3)C2)c1 (stereo unspecified)
- Ki (Orexin receptor type 2 [1]): 55 nM
- Ratio Ki (Homo sapiens): 2
- Ki [2]: 106 nM

Compound: CC1CCC(Oc2ccnc3c(Br)cccc23)CN1C(=O)c1ccccc1-n1nccn1 (racemic)
- Ki (Orexin receptor type 2 [1]): 2.6 nM
- Ratio Ki (Homo sapiens): 423
- Ki [2]: 1100 nM

Compound: C[C@@H]1CC[C@@H](Oc2nccc3ccccc23)CN1C(=O)c1ccccc1-n1nccn1 (relative stereo)
- Ki (Orexin receptor type 2 [1]): 0.3 nM
